The values below come from ChEMBL document CHEMBL1143844, “Biochemical studies on the mechanism of human immunodeficiency virus type 1 reverse transcriptase resistance to 1-(beta-D-dioxolane)thymine triphosphate” (Antimicrob Agents Chemother, 2007).

Assay [1] has as its target T1, Human immunodeficiency virus type 1 reverse transcriptase (Human immunodeficiency virus 1, UniProt Q72547). In words: Inhibition of HIV1 LAI reverse transcriptase wild type LAI by heteropolymeric DNA polymerase assay. In short, it runs like this: (§1)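 Heteropolymeric assay without ATP: plate-bound 18-mer DNA primer (~110 nM) with 50-mer 5′-A12-(GTCA)5 template (190 nM). dATP, dGTP, dCTP and BrdUTP at 1.0 μM each, in HEPES 50 mM pH 7.3, MgCl2 10 mM. RT 30–100 pM, 33°C for 180 min, then NaOH dehybridization and anti-BrdU-AP tracer read at 405 nm. IC50 from seven triphosphate concentrations; two to four runs in duplicate.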

Assay [2] can be described thus: Inhibition of HIV1 reverse transcriptase 41L/67N/70R/184V/210W/215Y mutant in presence of 5 mM ATP by heteropolymeric DNA polymerase assay. Also noted: species or system Human immunodeficiency virus 1. In short, it runs like this:
(§2)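 Heteropolymeric DNA polymerase assay with ATP added at 5 mM. Purified HIV-1 RT at 30–100 pM acts on a plate-bound DNA primer with a 5′-A12-(GTCA)5-3′ template. dATP, dGTP, dCTP and BrdUTP at 1.0 μM each. Incubation 180 min at 33°C. BrdUMP incorporation read via anti-BrdU-AP at 405 nm after NaOH dehybridization. IC50 from seven inhibitor concentrations, at least two experiments in duplicate.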

Assay [3] in a line: Inhibition of HIV1 reverse transcriptase 75I/77L/116Y/151M mutant in presence of 5 mM ATP by heteropolymeric DNA polymerase assay. Also noted: species or system Human immunodeficiency virus 1. In a few lines: as §2
Assay [4] is described as follows: Inhibition of HIV1 reverse transcriptase 41L/67N/70R/210W/215Y mutant by heteropolymeric DNA polymerase assay. On the set-up: species or system Human immunodeficiency virus 1. In a few lines:
(§3)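 Purified p66/p51 HIV-1 RT, or p66 homodimer for 65R, at 30–100 pM (about 1.5–4.5 mU/well). Plate-bound 18-mer DNA primer on a 50-base 5′-A12-(GTCA)5-3′ DNA template. dATP, dGTP, dCTP and BrdUTP at 1.0 μM each, no ATP. Buffer: HEPES 50 mM pH 7.3, 10 mM MgCl2. Incubation 180 min at 33°C, NaOH dehybridization, anti-BrdU-AP tracer, A405. IC50 from seven inhibitor concentrations, at least two experiments in duplicate.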

Assay [5] in a line: Inhibition of HIV1 reverse transcriptase wild type HXB2(a) by heteropolymeric DNA polymerase assay. On the set-up: species or system Human immunodeficiency virus 1. In short, it runs like this:
as §1

The nature of assay [6]: Inhibition of HIV1 reverse transcriptase 184V mutant by heteropolymeric DNA polymerase assay. Also noted: species or system Human immunodeficiency virus 1. In short, it runs like this:
as §3

A short description of assay [7]: Inhibition of HIV1 reverse transcriptase 184V mutant in presence of 5 mM ATP by heteropolymeric DNA polymerase assay. On the set-up: species or system Human immunodeficiency virus 1. In short, it runs like this: as §2
A short description of assay [8]: Inhibition of HIV1 LAI reverse transcriptase 65R mutant by heteropolymeric DNA polymerase assay. Also noted: species or system Human immunodeficiency virus 1. In short, it runs like this:
as §3

Assay [9] can be described thus: Inhibition of HIV1 reverse transcriptase 75I/77L/116Y/151M mutant by heteropolymeric DNA polymerase assay. Also noted: species or system Human immunodeficiency virus 1. In short, it runs like this: as §3
A short description of assay [10]: Inhibition of HIV1 reverse transcriptase 75I/77L/116Y/151M/184V mutant by heteropolymeric DNA polymerase assay. On the set-up: species or system Human immunodeficiency virus 1. In a few lines: as §3
Assay [11] is described as follows: Inhibition of HIV1 reverse transcriptase 41L/69S-SG/184V/210W/215Y mutant in presence of 5 mM ATP by heteropolymeric DNA polymerase assay. Also noted: species or system Human immunodeficiency virus 1. In a few lines:
as §2

A short description of assay [12]: Inhibition of HIV1 reverse transcriptase 41L/69S-SG/184V/210W/215Y mutant by heteropolymeric DNA polymerase assay. Also noted: species or system Human immunodeficiency virus 1. In a few lines:
as §3

Assay [13] is described as follows: Inhibition of HIV1 reverse transcriptase 41L/67N/70R/184V/210W/215Y mutant by heteropolymeric DNA polymerase assay. On the set-up: species or system Human immunodeficiency virus 1. In a few lines: as §3
Assay [14] in a line: Inhibition of HIV1 reverse transcriptase 75I/77L/116Y/151M/184V mutant in presence of 5 mM ATP by heteropolymeric DNA polymerase assay. On the set-up: species or system Human immunodeficiency virus 1. In a few lines:
as §2

Assay [15] can be described thus: Inhibition of HIV1 reverse transcriptase wild type HXB2(a) in presence of 5 mM ATP by heteropolymeric DNA polymerase assay. Also noted: species or system Human immunodeficiency virus 1. In a few lines: (§4)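 Heteropolymeric DNA assay with 5 mM ATP added: immobilized 18-mer primer, 5′-A12-(GTCA)5 50-mer template, dATP/dGTP/dCTP/BrdUTP at 1.0 μM each, HEPES 50 mM pH 7.3, MgCl2 10 mM. RT 30–100 pM, incubated at 33°C for 180 min. NaOH strand separation, then anti-BrdU-AP detection at 405 nm. IC50 fitted from seven inhibitor concentrations; two to four runs in duplicate.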

Assay [16] deals with T1, Human immunodeficiency virus type 1 reverse transcriptase. Nature of the assay: Inhibition of HIV1 LAI reverse transcriptase wild type in presence of 5 mM ATP by heteropolymeric DNA polymerase assay. In short, it runs like this: as §4
Assay [17] can be described thus: Inhibition of HIV1 LAI reverse transcriptase 65R mutant in presence of 5 mM ATP by heteropolymeric DNA polymerase assay. Also noted: species or system Human immunodeficiency virus 1. In a few lines:
as §2

A short description of assay [18]: Inhibition of HIV1 reverse transcriptase 41L/69S-SG/210W/215Y mutant in presence of 5 mM ATP by heteropolymeric DNA polymerase assay. Also noted: species or system Human immunodeficiency virus 1. In short, it runs like this:
as §2

Assay [19] concerns the target T1, Human immunodeficiency virus type 1 reverse transcriptase. Nature of the assay: Inhibition of HIV1 pNL4-3 reverse transcriptase wild type pNL4-3 by heteropolymeric DNA polymerase assay. In a few lines: as §1
Assay [20] is described as follows: Inhibition of HIV1 pNL4-3 reverse transcriptase 115F mutant in presence of 5 mM ATP by heteropolymeric DNA polymerase assay. Also noted: species or system Human immunodeficiency virus 1. In a few lines:
as §2

Assay [21] is described as follows: Inhibition of HIV1 reverse transcriptase 41L/69S-SG/210W/215Y mutant by heteropolymeric DNA polymerase assay. Also noted: species or system Human immunodeficiency virus 1. In short, it runs like this: as §3
A short description of assay [22]: Inhibition of HIV1 pNL4-3 reverse transcriptase 115F mutant by heteropolymeric DNA polymerase assay. Also noted: species or system Human immunodeficiency virus 1. In short, it runs like this: as §3
The target of assay [23] is T1, Human immunodeficiency virus type 1 reverse transcriptase. In words: Inhibition of HIV1 pNL4-3 reverse transcriptase wild type pNL4-3 in presence of 5 mM ATP by heteropolymeric DNA polymerase assay. In a few lines:
as §4

Usually IC50 stands for the concentration at which inhibition is half-maximal. Regarding `Nc1nc2c(ncn2[C@H]2CO[C@@H](COP(=O)(O)OP(=O)(O)OP(=O)(O)O)O2)c(=O)[nH]1`, the IC50 in assay [1] turned out to be 180 nM; in assay [2], 190 nM; in assay [3] it was 1200 nM; in assay [4], 110 nM; in assay [5] it was 120 nM; in [6], 200 nM. The IC50 in assay [7] was 200 nM; in assay [8] it was 620 nM; in assay [9], 2500 nM; in assay [10] it was 7200 nM; in [11] it was 260 nM; in [12] it was 140 nM. Further, the IC50 in [13] was determined as 140 nM; in assay [14] it was 2400 nM; in [15], 150 nM; in [16], 200 nM; in [17] it was 1300 nM; in [18], 340 nM.

Take `Nc1nc(=O)c2ncn([C@H]3C=C[C@@H](COP(=O)(O)OP(=O)(O)OP(=O)(O)O)C3)c2[nH]1` [CARBOVIR 5'-TRIPHOSPHATE, (-)-]: the 50% inhibitory concentration (IC50) in [1] was 680 nM; in assay [2], 4500 nM; in assay [3], 11000 nM; in assay [19], 1200 nM; in [4] it was 900 nM; in assay [5] it was 1100 nM. Also, the half-maximal inhibitory concentration (IC50) came to 5500 nM in assay [6]; 3600 nM in assay [20]; 8400 nM in assay [7]; 900 nM in [21]; 5000 nM in [8]; 6600 nM in assay [9]. Besides, the IC50 is 54000 nM in [10]; 6400 nM in [11]; 3400 nM in assay [12]; 2600 nM in assay [22]; 2700 nM in [13]; 18000 nM in [14]. Also, the IC50 came out at 1500 nM in assay [15]; 900 nM in assay [16]; 5500 nM in assay [17]; 5100 nM in assay [18]; 1800 nM in assay [23].
